Results as given in ChEMBL document CHEMBL2146441, “2,6-Disubstituted imidazo[2,1-b][1,3,4]thiadiazoles: search for anticancer agents” (2012).

What was measured:
Type in all cases: functional
NCI-H226 [1] = test: Cytotoxicity against human NCI-H226 cells assessed as cell growth at 10^-5 M after 48 hrs by SRB assay; settings: NCI-H226, 48 h, read-out: Activity
NCI-H322M = test: Cytotoxicity against human NCI-H322M cells assessed as cell growth at 10^-5 M after 48 hrs by SRB assay; settings: read-out: Activity
UACC-62 = test: Cytotoxicity against human UACC62 cells assessed as cell growth at 10^-5 M after 48 hrs by SRB assay; settings: UACC-62, 48 h, read-out: Activity
IGROV-1 = test: Cytotoxicity against human IGROV1 cells assessed as cell growth at 10^-5 M after 48 hrs by SRB assay; settings: IGROV-1, 48 h, read-out: Activity
In short: (§1)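 NCI-60 five-dose screen. Cells were grown in RPMI 1640 with 5% FBS and seeded at 5000–40,000 cells/well according to doubling time. They were pre-incubated 24 h at 37 °C in 5% CO₂, and time-zero (Tz) plates were TCA-fixed at drug addition. Five 10-fold dilutions of DMSO stock were applied for 48 h. Read-out was SRB staining, 515 nm absorbance, with percent growth calculated versus Tz and untreated control.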

786-0 = test: Cytotoxicity against human 786-0 cells assessed as cell growth at 10^-5 M after 48 hrs by SRB assay; settings: 786-0, 48 h, read-out: Activity
In short: (§2)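 NCI-60 screen: lines kept in RPMI 1640 with 5% FBS, seeded at 5000–40,000 cells/well by doubling time, preincubated 24 h at 37 °C in 5% CO2. Time-zero plates TCA-fixed at drug addition. DMSO stocks diluted in medium, 48 h exposure. Fixation in cold TCA (final 10% adherent, 16% suspension), 0.4% SRB stain, solubilised in 10 mM Tris base, A515. Percent growth computed against control and time-zero.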

SF-268 = test: Growth inhibition of human SF268 cells after 48 hrs by SRB assay; settings: SF-268, 48 h
In short: (§3)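 Adherent NCI-60 lines grown in RPMI 1640 with 5% FBS, seeded at 5000–40,000 cells/well, and preincubated 24 h at 37 °C, 5% CO2. Compound, stocked in DMSO, given either once at 10^-5 M or at five 10-fold dilutions for 48 h. Cells fixed with cold TCA (final 10%), stained with 0.4% SRB, and read at 515 nm. GI50 taken as 50% reduction in net protein increase versus time-zero and control plates.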

CAKI-1 = test: Growth inhibition of human Caki1 cells after 48 hrs by SRB assay; settings: CAKI-1, 48 h
In short: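 Same 48 h NCI-60 five-dose SRB protocol. Adherent lines were fixed with cold TCA at 10% final; suspension lines such as CCRF-CEM were fixed with 16% final TCA. Stain was 0.4% SRB in 1% acetic acid for 10 min, solubilized in 10 mM Tris base and read at 515 nm. GI50 came from log concentration–growth curves, solving [(Ti−Tz)/(C−Tz)]×100 = 50.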

SN12C = test: Growth inhibition of human SN12C cells after 48 hrs by SRB assay; settings: for CC50: read-out: LC50 (the source's name); in short: as §3
[2] = Cytotoxicity against human Hs 578T cells assessed as cell growth at 10^-5 M after 48 hrs by SRB assay; settings: read-out: Activity; in short: as §1
BT-549 = test: Cytotoxicity against human BT549 cells assessed as cell growth at 10^-5 M after 48 hrs by SRB assay; settings: BT-549, 48 h, read-out: Activity; in short: as §2
[3] = Cytotoxicity against human […] cells assessed as cell growth at 10^-7 M after 48 hrs by SRB assay; settings: 48 h, read-out: Activity
HOP-62 = test: Cytotoxicity against human HOP62 cells assessed as cell growth at 10^-7 M after 48 hrs by SRB assay; settings: HOP-62, 48 h, read-out: Activity; in short: as §1
HCC 2998 [4] = test: Cytotoxicity against human HCC2998 cells assessed as cell growth at 10^-7 M after 48 hrs by SRB assay; settings: HCC 2998, 48 h, read-out: Activity; in short: as §1
U-251 = test: Cytotoxicity against human U251 cells assessed as cell growth at 10^-7 M after 48 hrs by SRB assay; settings: U-251, 48 h, read-out: Activity
LOX IMVI = test: Cytotoxicity against human LOXIMVI cells assessed as cell growth at 10^-7 M after 48 hrs by SRB assay; settings: read-out: Activity
NCI-H226 [5] = test: Cytotoxicity against human NCI-H226 cells assessed as cell growth at 10^-4 M after 48 hrs by SRB assay; settings: NCI-H226, 48 h, read-out: Activity
NCI-H522 [6] = test: Cytotoxicity against human NCI-H522 cells assessed as cell growth at 10^-4 M after 48 hrs by SRB assay; settings: NCI-H522, 48 h, read-out: Activity
A498 = test: Cytotoxicity against human A498 cells assessed as cell growth at 10^-4 M after 48 hrs by SRB assay; settings: A498, 48 h, read-out: Activity; in short: as §2
TK-10 = test: Cytotoxicity against human TK10 cells assessed as cell growth at 10^-4 M after 48 hrs by SRB assay; settings: TK-10, 48 h, read-out: Activity
DU-145 = test: Cytotoxicity against human DU145 cells assessed as cell growth at 10^-4 M after 48 hrs by SRB assay; settings: DU-145, 48 h, read-out: Activity; in short: as §2
NCI-H460 = test: Cytotoxicity against human NCI-H460 cells assessed as cell growth at 10^-8 M after 48 hrs by SRB assay; settings: NCI-H460, 48 h, read-out: Activity
KM12 [7] = test: Cytotoxicity against human KM12 cells assessed as cell growth at 10^-8 M after 48 hrs by SRB assay; settings: KM12, 48 h, read-out: Activity
SNB-19 = test: Cytotoxicity against human SNB19 cells assessed as cell growth at 10^-8 M after 48 hrs by SRB assay; settings: SNB-19, 48 h, read-out: Activity
SK-MEL-28 = test: Cytotoxicity against human SK-MEL-28 cells assessed as cell growth at 10^-8 M after 48 hrs by SRB assay; settings: SK-MEL-28, 48 h, read-out: Activity
NCI-H522 [8] = test: Cytotoxicity against human NCI-H522 cells assessed as cell growth at 10^-6 M after 48 hrs by SRB assay; settings: NCI-H522, 48 h, read-out: Activity
KM12 [9] = test: Cytotoxicity against human KM12 cells assessed as cell growth at 10^-6 M after 48 hrs by SRB assay; settings: KM12, 48 h, read-out: Activity
NCI-H226 [10] = test: Growth inhibition of human NCI-H226 cells after 48 hrs by SRB assay; settings: NCI-H226, 48 h; for CC50: read-out: LC50 (the source's name); in short: as §3
HCC 2998 [11] = test: Growth inhibition of human HCC2998 cells after 48 hrs by SRB assay; settings: HCC 2998, 48 h; in short: as §3
EKVX = test: Cytotoxicity against human EKVX cells assessed as cell growth at 10^-5 M after 48 hrs by SRB assay; settings: read-out: Activity; in short: as §2

`COc1ccc(-c2nn3cc(-c4cccc(N)c4)nc3s2)cc1` showed a growth at 10 µM (NCI-H226 [1]) of 16%, a growth at 10 µM (NCI-H322M) of 44% and a growth at 10 µM (UACC-62) of 26%. It also gave a growth at 10 µM (IGROV-1) of 20%, a growth at 10 µM (786-0) of 23% and a GI50 (SF-268) of 4.13 µM. For the same compound, the LC50 (SF-268) was greater than 100 µM, the TGI (SF-268) was 27.2 µM and the GI50 (CAKI-1) was 743 nM. The LC50 (50% lethal concentration) (CAKI-1) was greater than 100 µM, the TGI (CAKI-1) was 10.9 µM and the GI50 (SN12C) was 4.18 µM. For the same compound, the TGI (SN12C) was greater than 100 µM, the CC50 (SN12C) was greater than 100 µM and the growth at 10 µM [2] was 6%. For the same compound, the growth at 10 µM (BT-549) was 24%, the growth at 0.1 µM [3] was 83% and the growth at 0.1 µM (HOP-62) was 98%. For the same compound, the growth at 0.1 µM (HCC 2998 [4]) was 96%, the growth at 0.1 µM (U-251) was 106% and the growth at 0.1 µM (LOX IMVI) was 92%. It also gave a growth at 100 µM (NCI-H226 [5]) of -61%, a growth at 100 µM (NCI-H522 [6]) of -76% and a growth at 100 µM (A498) of -67%. It also gave a growth at 100 µM (TK-10) of -30%, a growth at 100 µM (DU-145) of -41% and a growth at 0.01 µM (NCI-H460) of 100%. For the same compound, the growth at 0.01 µM (KM12 [7]) was 98%, the growth at 0.01 µM (SNB-19) was 96% and the growth at 0.01 µM (SK-MEL-28) was 95%. The growth at 1 µM (NCI-H522 [8]) was 60%, the growth at 1 µM (KM12 [9]) was 84% and the GI50 (NCI-H226 [10]) was 1530 nM. The TGI (NCI-H226 [10]) was 16.2 µM, the CC50 (NCI-H226 [10]) was 71.6 µM and the GI50 (HCC 2998 [11]) was 1080 nM. For the same compound, the LC50 (concentration causing 50% net cell kill) (HCC 2998 [11]) was greater than 100 µM, the TGI (HCC 2998 [11]) was greater than 100 µM and the growth at 10 µM (EKVX) was 2%.

In the case of `COc1ccc(-c2nn3cc(-c4ccc(O)cc4O)nc3s2)cc1`, the growth at 10 µM (NCI-H226 [1]) is reported as -11%, the growth at 10 µM (NCI-H322M) is reported as 23% and the growth at 10 µM (UACC-62) is reported as 24%. For the same compound, the growth at 10 µM (IGROV-1) was 9%, the growth at 10 µM (786-0) was -78% and the GI50 (SF-268) was 2.42 µM. It also gave an LC50 (SF-268) greater than 100 µM, a TGI (SF-268) of 41.1 µM and a GI50 (CAKI-1) of 2070 nM. The LC50 (50% lethal concentration) (CAKI-1) was greater than 100 µM, the TGI (CAKI-1) was 28.9 µM and the GI50 (SN12C) was 2.58 µM. The TGI (SN12C) was greater than 100 µM, the CC50 (SN12C) was greater than 100 µM and the growth at 10 µM [2] was -2%. The growth at 10 µM (BT-549) was 12%, the growth at 0.1 µM [3] was 95% and the growth at 0.1 µM (HOP-62) was 91%. It also gave a growth at 0.1 µM (HCC 2998 [4]) of 94%, a growth at 0.1 µM (U-251) of 92% and a growth at 0.1 µM (LOX IMVI) of 94%. For the same compound, the growth at 100 µM (NCI-H226 [5]) was -19%, the growth at 100 µM (NCI-H522 [6]) was -23% and the growth at 100 µM (A498) was -37%. It also gave a growth at 100 µM (TK-10) of -21%, a growth at 100 µM (DU-145) of 2% and a growth at 0.01 µM (NCI-H460) of 101%. The growth at 0.01 µM (KM12 [7]) was 98%, the growth at 0.01 µM (SNB-19) was 93% and the growth at 0.01 µM (SK-MEL-28) was 95%. The growth at 1 µM (NCI-H522 [8]) was 69%, the growth at 1 µM (KM12 [9]) was 86% and the GI50 (NCI-H226 [10]) was 1430 nM. It also gave a TGI (NCI-H226 [10]) of 6.95 µM, a CC50 (NCI-H226 [10]) greater than 100 µM and a GI50 (HCC 2998 [11]) of 4370 nM. It also gave an LC50 (concentration causing 50% net cell kill) (HCC 2998 [11]) greater than 100 µM, a TGI (HCC 2998 [11]) of 84.4 µM and a growth at 10 µM (EKVX) of 15%.
